Published values from different studies.
Each line is one published result; the experiments were not run side by side.
PPO3: PPO3 (Agaricus bisporus, UniProt C7FF04)
HTR2A: 5-hydroxytryptamine receptor 2A (HTR2A, Homo sapiens, UniProt P28223)
HDAC2: Histone deacetylase 2 (HDAC2, Homo sapiens, UniProt Q92769)

Nc1nc(-c2ccc(F)cc2)cc(-c2ccc(-c3cc(-c4ccc(F)cc4)nc(N)n3)cc2)n1  IC50 (PPO3; enzyme activity; inhibitor; absorbance): 46 µM
CC(C)C(N)CCN(C)C(=O)C(=O)Nc1cc2ccccc2cc1Cl (stereo not drawn)  IC50 (HTR2A; calcium signal; antagonist): 15.7 µM
Nc1ccccc1NC(=O)c1ccc(CNc2ccc(NC3=C(Cl)C(=O)c4cccnc4C3=O)cc2)cc1  IC50 (HDAC2; enzyme activity; inhibitor): 0.415 µM
C=CCNC(=O)C(C)N1CCCC(c2ccc(O)cc2)C1 (stereo not drawn)  IC50 (HTR2A; calcium signal; antagonist): 15.8 µM
Nc1nc(-c2ccccc2)cc(-c2ccc(-c3cc(-c4ccccc4)nc(N)n3)cc2)n1  IC50 (PPO3; enzyme activity; inhibitor; absorbance): 86.7 µM
O=C(NO)c1cncc(OS(=O)(=O)Oc2ccc3ccccc3c2)c1  IC50 (HDAC2; enzyme activity; inhibitor; fluorescence): 1.46 µM
CN(C(=O)c1cn[nH]n1)C1CCN(CCc2cccc(Cl)c2Cl)C1 (stereo not drawn)  IC50 (HTR2A; calcium signal; antagonist): 0.907 µM
CCc1c(C)nc(-c2ccc(Cl)s2)nc1Nc1ccc(CC(=O)O)cc1  IC50 (3',5'-cyclic-AMP phosphodiesterase 4A (PDE4A, Homo sapiens, UniProt P27815); enzyme activity; inhibitor; FP): ~3.7 µM
O=C(NO)c1cncc(OS(=O)(=O)Oc2ccc(-n3ccnc3)cc2)c1  IC50 (HDAC2; enzyme activity; inhibitor; fluorescence): 1.37 µM
Cc1ccc(-c2cc(-c3ccc(-c4cc(-c5ccc(C)cc5)nc(N)n4)cc3)nc(N)n2)cc1  IC50 (PPO3; enzyme activity; inhibitor; absorbance): 37.2 µM
CCN(Cc1cc(Br)ccc1O)C(=O)C(N)Cc1ccco1 (stereo not drawn)  IC50 (HTR2A; calcium signal; antagonist): 27 µM
C#Cc1ccc2c(=O)[nH]nc(Cc3ccc(F)c(C(=O)N4CCN(C(=O)C=C)CC4)c3)c2c1  IC50 (Poly [ADP-ribose] polymerase 1 (PARP1, Homo sapiens, UniProt P09874); enzyme activity; inhibitor): 0.85 µM
